Assay results reported in ChEMBL document CHEMBL1126899, “Nonpeptide angiotensin II antagonists derived from 1H-pyrazole-5-carboxylates and 4-aryl-1H-imidazole-5-carboxylates” (J Med Chem, 1993).

Key:
[1] = target: T1, Type-1 angiotensin II receptor (Oryctolagus cuniculus, UniProt P34976); assay: Evaluation of Angiotensin II antagonistic activity by displacement of [125I]-Sar Ile-AII at the rabbit aorta Angiotensin II receptor, type 1; format: tissue-based
T1 sequence (P34976 whole entry): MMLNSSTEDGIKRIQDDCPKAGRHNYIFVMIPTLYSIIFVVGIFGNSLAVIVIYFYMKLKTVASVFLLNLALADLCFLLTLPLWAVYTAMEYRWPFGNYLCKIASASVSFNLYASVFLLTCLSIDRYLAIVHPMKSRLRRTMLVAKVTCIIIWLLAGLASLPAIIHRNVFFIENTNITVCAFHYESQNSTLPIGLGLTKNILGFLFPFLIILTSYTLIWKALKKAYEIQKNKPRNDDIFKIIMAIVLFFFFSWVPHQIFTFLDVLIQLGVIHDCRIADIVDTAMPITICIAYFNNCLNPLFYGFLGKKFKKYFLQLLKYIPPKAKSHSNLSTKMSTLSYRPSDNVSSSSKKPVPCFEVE
In short: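 Rabbit aorta membranes, run without BSA. Competition against [¹²⁵I]Sar¹Ile⁸-AII, in duplicate tubes. Some values are means of two or more separate assays. Standard error is estimated at <30% of the mean.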

Rattus norvegicus [2] = assay: Time to produce onset of action for inhibition of Angiotensin II pressor response in conscious, normotensive rats at 0.1 mg/kg iv; format: functional
In short: (§1)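 Conscious male Sprague-Dawley rats (300–400 g), instrumented for iv dosing and arterial pressure. A single iv or po bolus of compound (PEG 400 for some oral doses), then repeated AII challenges at 0.1 μg/kg iv. […] Averaged from at least two rats unless noted.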

Rattus norvegicus [3] = assay: Time to produce onset of action for inhibition of Angiotensin II pressor response in conscious, normotensive rats at 1 mg/kg po; format: functional; in short: as §1
Rattus norvegicus [4] = assay: Peak percent inhibition of Angiotensin II pressor response in conscious, normotensive rats at 0.1 mg/kg iv; format: functional
In short: (§2)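 Male Sprague-Dawley rats (300–400 g), conscious, catheterized for iv dosing and for arterial pressure and heart rate. Compound given iv or po; PEG 400 vehicle in some oral cases. AII 0.1 μg/kg iv boluses at set intervals afterward. % inhibition of the MAP rise was calculated at each time point, and the peak was taken. Averaged from at least two rats unless noted.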

Rattus norvegicus [5] = assay: Peak percent inhibition of Angiotensin II pressor response in conscious, normotensive rats at 1 mg/kg po; format: functional; in short: as §2
Rattus norvegicus [6] = assay: Time to produce onset of action for inhibition of Angiotensin II pressor response in conscious, normotensive rats at 0.3 mg/kg po; format: functional; in short: as §1
Rattus norvegicus [7] = assay: Time to produce onset of action for inhibition of Angiotensin II pressor response in conscious, normotensive rats at 1 mg/kg iv; format: functional; in short: as §1
Rattus norvegicus [8] = assay: Peak percent inhibition of Angiotensin II pressor response in conscious, normotensive rats at 1 mg/kg iv; format: functional; in short: as §2
Rattus norvegicus [9] = assay: Peak percent inhibition of Angiotensin II pressor response in conscious, normotensive rats at 0.3 mg/kg po; format: functional; in short: as §2
Rattus norvegicus [10] = assay: Time to produce onset of action for inhibition of Angiotensin II pressor response in conscious, normotensive rats at 0.3 mg/kg iv; format: functional; in short: as §1
Rattus norvegicus [11] = assay: Peak percent inhibition of Angiotensin II pressor response in conscious, normotensive rats at 0.3 mg/kg iv; format: functional; in short: as §2
Rattus norvegicus [12] = assay: Time to produce onset of action for inhibition of pressor response in conscious, normotensive rats at 1 mg/kg iv (no. of animals treated); format: functional; in short: as §1
Rattus norvegicus [13] = assay: Peak percent inhibition of Angiotensin II pressor response in conscious, normotensive rats at 1 mg/kg iv (no. of animals treated); format: functional; in short: as §2
Rattus norvegicus [14] = assay: Time to produce onset of action for inhibition of pressor response in conscious, normotensive rats at 0.1 mg/kg iv (no. of animals treated); format: functional; in short: as §1
Rattus norvegicus [15] = assay: Time to produce onset of action for inhibition of pressor response in conscious, normotensive rats at 0.3 mg/kg po (no. of animals treated); format: functional; in short: as §1
Rattus norvegicus [16] = assay: Peak percent inhibition of Angiotensin II pressor response in conscious, normotensive rats at 0.1 mg/kg iv (no. of animals treated); format: functional; in short: as §2
Rattus norvegicus [17] = assay: Peak percent inhibition of Angiotensin II pressor response in conscious, normotensive rats at 0.3 mg/kg po(no. of animals treated); format: functional; in short: as §2

Structure (SMILES) | IC50 [1] [nM] | other results
CCCc1nn(CC(F)(F)F)c(C(=O)OCC)c1Cc1ccc(-c2ccccc2-c2nnn[nH]2)cc1 | 76 | 
CCCCc1nn(-c2ccccc2[N+](=O)[O-])c(C(=O)O)c1Cc1ccc(-c2ccccc2-c2nnn[nH]2)cc1 | 1.7 | 
CCCCc1nn(-c2ccc(Cl)cc2)c(C(=O)O)c1Cc1ccc(-c2ccccc2-c2nn[nH]n2)cc1 | 1.3 | 
CCCc1[nH]nc(C(=O)OCC)c1Cc1ccc(-c2ccccc2-c2nnn[nH]2)cc1 | 160 | 
CCCCc1nn(-c2ccccc2-c2ccccc2)c(C(=O)OCC)c1Cc1ccc(-c2ccccc2-c2nn[nH]n2)cc1 | 23 | 
CCCCc1nn(-c2ccccc2)c(C(=O)OCC)c1Cc1ccc(-c2ccccc2-c2nnn[nH]2)cc1 | 81 | 
CCCCc1nn(-c2ccccc2C(F)(F)F)c(C(=O)OCC)c1Cc1ccc(-c2ccccc2-c2nnn[nH]2)cc1 | 21 | 
CCCCc1nn(-c2c(Cl)cccc2Cl)c(C(=O)O)c1Cc1ccc(-c2ccccc2-c2nn[nH]n2)cc1 | 0.18 | Duration (Rattus norvegicus [2]): >4.5 h; Duration (Rattus norvegicus [3]): >4.5 h; inhibition in vivo at 0.1 mg/kg (Rattus norvegicus [4]): 80%; inhibition in vivo at 1 mg/kg (Rattus norvegicus [5]): 79%
CCCc1nn(-c2c(Cl)cccc2Cl)c(C(=O)O)c1Cc1ccc(-c2ccccc2-c2nn[nH]n2)cc1 | 0.69 | Duration (Rattus norvegicus [2]): 5.4 h; Duration (Rattus norvegicus [6]): >3 h; Duration (Rattus norvegicus [7]): >6 h; Duration (Rattus norvegicus [3]): >23 h; inhibition in vivo at 0.1 mg/kg (Rattus norvegicus [4]): 60%; inhibition in vivo at 1 mg/kg (Rattus norvegicus [8]): 100%; inhibition in vivo at 1 mg/kg (Rattus norvegicus [5]): 87%; inhibition in vivo at 0.3 mg/kg (Rattus norvegicus [9]): 56%
CCOC(=O)c1c(Cc2ccc(-c3ccccc3-c3nnn[nH]3)cc2)c(CC2CC2)nn1-c1c(Cl)cccc1Cl | 76 | 
CCCCc1nn(-c2cccc(Cl)c2)c(C(=O)O)c1Cc1ccc(-c2ccccc2-c2nn[nH]n2)cc1 | 2.3 | 
CCCCc1nn(-c2ccccn2)c(C(=O)OCC)c1Cc1ccc(-c2ccccc2-c2nnn[nH]2)cc1 | 18 | 
CCCCc1nn(-c2ccccc2C)c(C(=O)O)c1Cc1ccc(-c2ccccc2-c2nn[nH]n2)cc1 | 0.46 | 
CCCCc1nn(-c2ccccc2Cl)c(C(=O)O)c1Cc1ccc(-c2ccccc2-c2nn[nH]n2)cc1 | 0.35 | Duration (Rattus norvegicus [7]): >6 h; Duration (Rattus norvegicus [3]): >3 h; Duration (Rattus norvegicus [10]): ~3.8 h; inhibition in vivo at 0.3 mg/kg (Rattus norvegicus [11]): 73%; inhibition in vivo at 1 mg/kg (Rattus norvegicus [8]): 93%; inhibition in vivo at 1 mg/kg (Rattus norvegicus [5]): 64%
CCCCc1nn(CC)c(C(=O)O)c1Cc1ccc(-c2ccccc2-c2nn[nH]n2)cc1 | 2.7 | 
CCCCc1nn(-c2cccc(Cl)c2Cl)c(C(=O)OCC)c1Cc1ccc(-c2ccccc2-c2nnn[nH]2)cc1 | 90 | 
CCCCc1nn(-c2ccccc2[N+](=O)[O-])c(C(=O)OCC)c1Cc1ccc(-c2ccccc2-c2nnn[nH]2)cc1 | 9.5 | 
CCCCc1nn(CCc2ccccc2)c(C(=O)O)c1Cc1ccc(-c2ccccc2-c2nn[nH]n2)cc1 | 0.24 | Duration (Rattus norvegicus [7]): >24 h; inhibition in vivo at 1 mg/kg (Rattus norvegicus [8]): 95%
CCCCc1nn(-c2ccccc2-c2ccccc2)c(C(=O)O)c1Cc1ccc(-c2ccccc2-c2nnn[nH]2)cc1 | 0.64 | 
CCCc1nn(-c2c(Cl)cccc2Cl)c(C(=O)OCC)c1Cc1ccc(-c2ccccc2-c2nn[nH]n2)cc1 | 20 | 
CCCCc1nn(-c2c(Cl)cc(Cl)cc2Cl)c(C(=O)O)c1Cc1ccc(-c2ccccc2-c2nnn[nH]2)cc1 | 0.5 | 
CCCc1nn(Cc2ccccc2)c(C(=O)OCC)c1Cc1ccc(-c2ccccc2-c2nn[nH]n2)cc1 | 22 | 
CCCCc1nn(-c2ccc(Cl)cc2Cl)c(C(=O)O)c1Cc1ccc(-c2ccccc2-c2nn[nH]n2)cc1 | 0.6 | 
CCCCc1nn(-c2ccc(OC)cc2)c(C(=O)OCC)c1Cc1ccc(-c2ccccc2-c2nnn[nH]2)cc1 | 20 | 
CCCCc1nn(-c2ccccc2C)c(C(=O)OCC)c1Cc1ccc(-c2ccccc2-c2nn[nH]n2)cc1 | 13 | 

Structure (SMILES) | IC50 [1] [nM] | other results
CCCCc1nn(-c2c(Cl)cc(Cl)cc2Cl)c(C(=O)OCC)c1Cc1ccc(-c2ccccc2-c2nn[nH]n2)cc1 | 37 | 
CCCc1nn(-c2ccccc2C(F)(F)F)c(C(=O)OCC)c1Cc1ccc(-c2ccccc2-c2nnn[nH]2)cc1 | 56 | 
CCCc1nc(C(F)(F)C(F)(F)F)c(C(=O)O)n1Cc1ccc(-c2ccccc2-c2nnn[nH]2)cc1 | 1.1 | 
CCCc1nn(-c2ccccc2C(F)(F)F)c(C(=O)O)c1Cc1ccc(-c2ccccc2-c2nn[nH]n2)cc1 | 0.67 | Duration (Rattus norvegicus [6]): >3.5 h; Duration (Rattus norvegicus [7]): >6 h; Duration (Rattus norvegicus [3]): >3.5 h; Duration (Rattus norvegicus [10]): ~4 h; inhibition in vivo at 0.3 mg/kg (Rattus norvegicus [11]): 77%; inhibition in vivo at 1 mg/kg (Rattus norvegicus [8]): 100%; inhibition in vivo at 1 mg/kg (Rattus norvegicus [5]): 71%; inhibition in vivo at 0.3 mg/kg (Rattus norvegicus [9]): 57%
CCCCc1nn(-c2cccc(Cl)c2Cl)c(C(=O)O)c1Cc1ccc(-c2ccccc2-c2nnn[nH]2)cc1 | 0.77 | 
CCCCc1nn(-c2ccc(Cl)cc2Cl)c(C(=O)OCC)c1Cc1ccc(-c2ccccc2-c2nnn[nH]2)cc1 | 6.7 | 
CCCCc1nn(-c2cccc(Cl)c2)c(C(=O)OCC)c1Cc1ccc(-c2ccccc2-c2nn[nH]n2)cc1 | 55 | 
CCCCc1nn(-c2ccccn2)c(C(=O)O)c1Cc1ccc(-c2ccccc2-c2nn[nH]n2)cc1 | 1.7 | 
CCCCc1nn(-c2ccccc2C(F)(F)F)c(C(=O)O)c1Cc1ccc(-c2ccccc2-c2nn[nH]n2)cc1 | 0.24 | Duration (Rattus norvegicus [2]): 3.5 h; Duration (Rattus norvegicus [7]): 5.3 h; inhibition in vivo at 0.1 mg/kg (Rattus norvegicus [4]): 57%; inhibition in vivo at 1 mg/kg (Rattus norvegicus [8]): 100%
O=C(O)c1c(Cc2ccc(-c3ccccc3-c3nn[nH]n3)cc2)c(CC2CC2)nn1-c1c(Cl)cccc1Cl | 3.7 | 
CCCCc1nn(CC(F)(F)F)c(C(=O)O)c1Cc1ccc(-c2ccccc2-c2nn[nH]n2)cc1 | 0.52 | 
CCCCc1n[nH]c(C(=O)O)c1Cc1ccc(-c2ccccc2-c2nn[nH]n2)cc1 | 2 | Duration (Rattus norvegicus [12]): >6 h; inhibition in vivo at 1 mg/kg (Rattus norvegicus [13]): 94%
CCCCc1nc(-c2ccccc2Cl)c(C(=O)O)n1Cc1ccc(-c2ccccc2-c2nn[nH]n2)cc1 | 0.55 | Duration (Rattus norvegicus [14]): >6 h; Duration (Rattus norvegicus [15]): 0.4 h; inhibition in vivo at 0.1 mg/kg (Rattus norvegicus [16]): 88%; inhibition in vivo at 0.3 mg/kg (Rattus norvegicus [17]): 50%
CCCCc1nn(CC(F)(F)F)c(C(=O)OCC)c1Cc1ccc(-c2ccccc2-c2nn[nH]n2)cc1 | 30 | 
CCCCc1nc(-c2ccccc2)c(C(=O)OCC)n1Cc1ccc(-c2ccccc2-c2nn[nH]n2)cc1 | 41 | 
CCCCc1nn(-c2cc(Cl)ccc2Cl)c(C(=O)OCC)c1Cc1ccc(-c2ccccc2-c2nn[nH]n2)cc1 | 105 | 
CCCCc1nn(-c2ccc(OC)cc2[N+](=O)[O-])c(C(=O)O)c1Cc1ccc(-c2ccccc2-c2nnn[nH]2)cc1 | 2.5 | 
CCCCc1nn(-c2ccc(OC)cc2)c(C(=O)O)c1Cc1ccc(-c2ccccc2-c2nn[nH]n2)cc1 | 0.8 | 
CCCCc1nn(-c2c(Cl)cccc2Cl)c(C(=O)OCC)c1Cc1ccc(-c2ccccc2-c2nnn[nH]2)cc1 | 8 | 
CCCCc1nn(Cc2ccccc2)c(C(=O)O)c1Cc1ccc(-c2ccccc2-c2nn[nH]n2)cc1 | 0.2 | Duration (Rattus norvegicus [2]): >5 h; Duration (Rattus norvegicus [6]): >3 h; Duration (Rattus norvegicus [3]): >24 h; inhibition in vivo at 0.1 mg/kg (Rattus norvegicus [4]): 68%; inhibition in vivo at 0.3 mg/kg (Rattus norvegicus [17]): 75%; inhibition in vivo at 1 mg/kg (Rattus norvegicus [5]): 100%
CCCCc1nn(-c2ccc(Cl)cc2)c(C(=O)OCC)c1Cc1ccc(-c2ccccc2-c2nn[nH]n2)cc1 | 100 | 
CCCCc1nn(-c2ccccc2Cl)c(C(=O)OCC)c1Cc1ccc(-c2ccccc2-c2nn[nH]n2)cc1 | 13 | Duration (Rattus norvegicus [3]): >2.5 h; inhibition in vivo at 1 mg/kg (Rattus norvegicus [8]): 43%; inhibition in vivo at 1 mg/kg (Rattus norvegicus [5]): 50%
CCCCc1n[nH]c(C(=O)OCC)c1Cc1ccc(-c2ccccc2-c2nn[nH]n2)cc1 | 130 | Duration (Rattus norvegicus [7]): >5 h; inhibition in vivo at 1 mg/kg (Rattus norvegicus [8]): 80%
CCCCc1nn(Cc2ccccc2)c(C(=O)OCC)c1Cc1ccc(-c2ccccc2-c2nnn[nH]2)cc1 | > 100 | 
CCCCc1nn(-c2cc(Cl)ccc2Cl)c(C(=O)O)c1Cc1ccc(-c2ccccc2-c2nnn[nH]2)cc1 | 3.2 | 
